Reference: ChEMBL document CHEMBL3526074, “Effects of the CYP2B6*6 allele on catalytic properties and inhibition of CYP2B6 in vitro: implication for the mechanism of reduced efavirenz metabolism and other CYP2B6 substrates in vivo” (Drug Metab Dispos, 2012)

Legend:
Assay type in all cases: ADME
[1] = Drug metabolism in microsomes expressing CYP2B6.1 (unknown origin) assessed as enzyme-mediated 8-hydroxyefavirenz metabolite formation after 15 mins by HPLC/UV system in absence of Cyt b5 coexpression; details: human, 0.25 h
Method in brief: (§1)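 Microsomes with cDNA-expressed CYP2B6.1 or CYP2B6.6 plus POR, no Cyt b5 (15 pmol P450). Efavirenz 1–200 µM in 200 mM phosphate pH 7.4 with NADPH-regenerating system, 15 min at 37°C. 8-hydroxyefavirenz by HPLC, rate per pmol P450.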

[2] = Drug metabolism in microsomes expressing CYP2B6.1 (unknown origin) assessed as enzyme-mediated 8-hydroxyefavirenz metabolite formation measured per pmol of P450 after 15 mins by HPLC/UV system in absence of Cyt b5 coexpression; details: human, 0.25 h; method in brief: as §1
[3] = Drug metabolism in microsomes expressing CYP2B6.6 (unknown origin) assessed as enzyme-mediated 8-hydroxyefavirenz metabolite formation after 15 mins by HPLC/UV system in absence of Cyt b5 coexpression; details: human, 0.25 h; method in brief: as §1
[4] = Drug metabolism in microsomes expressing CYP2B6.6 (unknown origin) assessed as enzyme-mediated 8-hydroxyefavirenz metabolite formation measured per pmol of P450 after 15 mins by HPLC/UV system in absence of Cyt b5 coexpression; details: human, 0.25 h; method in brief: as §1
[5] = Drug metabolism in microsomes expressing CYP2B6.1 (unknown origin) assessed as enzyme-mediated 8-hydroxyefavirenz metabolite formation after 15 mins by HPLC/UV system in presence of Cyt b5 coexpression; details: human, 0.25 h
Method in brief: (§2)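 cDNA-expressed CYP2B6.1 or CYP2B6.6 microsomes coexpressing POR and Cyt b5 (15 pmol), with efavirenz 1–200 µM, NADPH-regenerating system and pH 7.4 phosphate buffer, 15 min at 37°C. 8-hydroxyefavirenz by HPLC, rate per pmol P450. Kinetic constants from single-site Michaelis-Menten fit; three replicates, mean ± S.D.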

[6] = Drug metabolism in microsomes expressing CYP2B6.1 (unknown origin) assessed as enzyme-mediated 8-hydroxyefavirenz metabolite formation measured per pmol of P450 after 15 mins by HPLC/UV system in presence of Cyt b5 coexpression; details: human, 0.25 h; method in brief: as §2
[7] = Drug metabolism in microsomes expressing CYP2B6.6 (unknown origin) assessed as enzyme-mediated 8-hydroxyefavirenz metabolite formation after 15 mins by HPLC/UV system in presence of Cyt b5 coexpression; details: human, 0.25 h; method in brief: as §2
[8] = Drug metabolism in microsomes expressing CYP2B6.6 (unknown origin) assessed as enzyme-mediated 8-hydroxyefavirenz metabolite formation measured per pmol of P450 after 15 mins by HPLC/UV system in presence of Cyt b5 coexpression; details: human, 0.25 h; method in brief: as §2
[9] = Drug metabolism in human liver microsomes harboring CYP2B6*1/*1 genotype assessed as CYP2B6 variant-mediated 8-hydroxyefavirenz metabolite formation measured per mg protein after 15 mins by LC/MS/MS analysis; details: 0.25 h
Method in brief: (§3)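 Genotyped human liver microsomes (5 donors per genotype), 0.25 mg/ml, with efavirenz 1–200 µM in 200 mM potassium phosphate pH 7.4. Prewarmed 5 min at 37°C, started with NADPH-regenerating system, 15 min, stopped on ice with acetonitrile. 8-hydroxyefavirenz measured by LC/MS/MS, duplicate incubations. Km and Vmax from single-site Michaelis-Menten nonlinear fit; Clint = Vmax/Km; mean ± S.D. across 5 HLMs.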

[10] = Drug metabolism in human liver microsomes harboring CYP2B6*1/*6 genotype assessed as CYP2B6 variant-mediated 8-hydroxyefavirenz metabolite formation measured per mg protein after 15 mins by LC/MS/MS analysis; details: 0.25 h; method in brief: as §3
[11] = Drug metabolism in human liver microsomes harboring CYP2B6*6/*6 genotype assessed as CYP2B6 variant-mediated 8-hydroxyefavirenz metabolite formation measured per mg protein after 15 mins by LC/MS/MS analysis; details: 0.25 h; method in brief: as §3
[12] = Drug metabolism in human liver microsomes harboring CYP2B6*1/*1 genotype assessed as CYP2B6 variant-mediated 8-hydroxyefavirenz metabolite formation after 15 mins by LC/MS/MS analysis; details: 0.25 h; method in brief: as §3
[13] = Drug metabolism in human liver microsomes harboring CYP2B6*1/*6 genotype assessed as CYP2B6 variant-mediated 8-hydroxyefavirenz metabolite formation after 15 mins by LC/MS/MS analysis; details: 0.25 h; method in brief: as §3
[14] = Drug metabolism in human liver microsomes harboring CYP2B6*6/*6 genotype assessed as CYP2B6 variant-mediated 8-hydroxyefavirenz metabolite formation after 15 mins by LC/MS/MS analysis; details: 0.25 h; method in brief: as §3
[15] = Drug metabolism in human liver microsomes harboring CYP2B6*1/*1 genotype assessed as intrinsic clearance for CYP2B6 variant-mediated 8-hydroxyefavirenz metabolite formation measured per mg protein after 15 mins by LC/MS/MS analysis; details: 0.25 h; method in brief: as §3
[16] = Drug metabolism in human liver microsomes harboring CYP2B6*1/*6 genotype assessed as intrinsic clearance for CYP2B6 variant-mediated 8-hydroxyefavirenz metabolite formation measured per mg protein after 15 mins by LC/MS/MS analysis; details: 0.25 h; method in brief: as §3
[17] = Drug metabolism in human liver microsomes harboring CYP2B6*6/*6 genotype assessed as intrinsic clearance for CYP2B6 variant-mediated 8-hydroxyefavirenz metabolite formation measured per mg protein after 15 mins by LC/MS/MS analysis; details: 0.25 h; method in brief: as §3
[18] = Inhibition of CYP2B6 variant in human liver microsomes harboring CYP2B6*1/*1 genotype assessed as 8-hydroxyefavirenz formation using efavirenz as substrate after 15 mins by LC/MS/MS analysis
[19] = Inhibition of CYP2B6 variant in human liver microsomes harboring CYP2B6*6/*6 genotype assessed as 8-hydroxyefavirenz formation using efavirenz as substrate after 15 mins by LC/MS/MS analysis
[20] = Inhibition of CYP2B6 variant in human liver microsomes harboring CYP2B6*1/*6 genotype assessed as 8-hydroxyefavirenz formation using efavirenz as substrate after 15 mins by LC/MS/MS analysis

Row | Km [1] [µM] | Vmax [2] [pmol/min] | Km [3] [µM] | Vmax [4] [pmol/min] | Km [5] [µM] | Vmax [6] [pmol/min] | Km [7] [µM] | Vmax [8] [pmol/min] | Vmax [9] [pmol/min] | Vmax [10] [pmol/min] | Vmax [11] [pmol/min] | Km [12] [µM] | Km [13] [µM] | Km [14] [µM] | CLH [15] [µL/min/mg] | CLH [16] [µL/min/mg] | CLH [17] [µL/min/mg] | SMILES | IC50 [18] [nM] | IC50 [19] [nM] | Ki [20] [nM]
1 | 3.2 | 1.21 | 8.8 | 1.61 | 3.4 | 1.02 | 6.2 | 0.95 | 87.1 | 100.6 | 25 | 11.2 | 15.2 | 24 | 14.5 | 6.4 | 2.4 | O=C1Nc2ccc(Cl)cc2[C@@](C#CC2CC2)(C(F)(F)F)O1 [EFAVIRENZ] | – | – | –
2 | – | – | – | – | – | – | – | – | – | – | – | – | – | – | – | – | – | COC(=O)[C@H](c1ccccc1Cl)N1CCc2sccc2C1 [CLOPIDOGREL] | 140 | 50 | –
3 | – | – | – | – | – | – | – | – | – | – | – | – | – | – | – | – | – | C[C@@H](c1ncncc1F)[C@](O)(Cn1cncn1)c1ccc(F)cc1F [VORICONAZOLE] | 400 | 160 | 1550
